The text below walks through data of ChEMBL document CHEMBL1135530, “Selective alpha4beta7 integrin antagonists and their potential as antiinflammatory agents” (J Med Chem, 2002).

Structures are written as SMILES. Peptide text beside a SMILES is read from it.

The nature of assay [1]: Selectivity is the ratio of inhibitory concentrations at alpha4-beta1 integrin to alpha4-beta7 integrin.
In a further assay the target is Integrin alpha-4/beta-1 (Homo sapiens, UniProt P05556+P13612). In words: Inhibitory concentration affording 50% inhibition of alpha4-beta1 integrin binding to VCAM-1, using ELISA assay. Type of assay: protein-complex assay. The essentials: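 α4β1 extracted from Ramos cell membranes (lectin chromatography, gel filtration in 1% octylglucoside), with 1 mM MnCl2 throughout. Wells coated with 4 µg/mL recombinant soluble human VCAM-1 (5 N-terminal Ig domains, from CHO cells) and blocked with 1% BSA. Inhibitor and receptor 2 h at 37 °C in Tris pH 7.4. Bound receptor detected with anti-β1 mAb 2D4.6, then HRP anti-mouse and TMB at 450 nm. IC50 at half-maximal absorbance.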
Sequence of Integrin alpha-4/beta-1 (P05556 whole entry, one chain of several, the tested form may be a part): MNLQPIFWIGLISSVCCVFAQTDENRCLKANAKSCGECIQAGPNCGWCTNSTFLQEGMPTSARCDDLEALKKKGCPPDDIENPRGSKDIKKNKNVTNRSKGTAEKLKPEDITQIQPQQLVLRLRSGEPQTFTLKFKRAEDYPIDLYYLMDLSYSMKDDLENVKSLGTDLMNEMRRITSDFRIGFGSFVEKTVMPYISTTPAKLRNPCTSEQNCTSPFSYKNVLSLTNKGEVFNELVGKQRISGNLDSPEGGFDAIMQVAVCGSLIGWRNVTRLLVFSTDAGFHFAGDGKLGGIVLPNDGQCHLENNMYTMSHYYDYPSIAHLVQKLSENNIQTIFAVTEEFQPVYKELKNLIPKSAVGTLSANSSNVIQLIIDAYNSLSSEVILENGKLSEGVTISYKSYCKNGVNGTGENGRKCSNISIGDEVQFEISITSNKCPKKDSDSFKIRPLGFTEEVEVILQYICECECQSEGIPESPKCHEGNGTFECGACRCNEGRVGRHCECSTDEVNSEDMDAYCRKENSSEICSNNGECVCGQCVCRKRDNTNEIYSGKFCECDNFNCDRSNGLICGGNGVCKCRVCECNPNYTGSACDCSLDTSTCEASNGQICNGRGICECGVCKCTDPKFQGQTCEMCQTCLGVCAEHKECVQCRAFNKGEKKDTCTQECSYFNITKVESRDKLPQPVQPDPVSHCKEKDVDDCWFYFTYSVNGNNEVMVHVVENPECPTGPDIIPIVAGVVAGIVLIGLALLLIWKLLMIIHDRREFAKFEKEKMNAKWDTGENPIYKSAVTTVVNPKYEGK
On the technique in general: An ELISA detects its analyte on a solid surface through an enzyme-linked reagent.

A further assay addresses T1, Integrin alpha-4/beta-7 (Homo sapiens, UniProt P13612+P26010).
T1 sequence (P13612 whole entry): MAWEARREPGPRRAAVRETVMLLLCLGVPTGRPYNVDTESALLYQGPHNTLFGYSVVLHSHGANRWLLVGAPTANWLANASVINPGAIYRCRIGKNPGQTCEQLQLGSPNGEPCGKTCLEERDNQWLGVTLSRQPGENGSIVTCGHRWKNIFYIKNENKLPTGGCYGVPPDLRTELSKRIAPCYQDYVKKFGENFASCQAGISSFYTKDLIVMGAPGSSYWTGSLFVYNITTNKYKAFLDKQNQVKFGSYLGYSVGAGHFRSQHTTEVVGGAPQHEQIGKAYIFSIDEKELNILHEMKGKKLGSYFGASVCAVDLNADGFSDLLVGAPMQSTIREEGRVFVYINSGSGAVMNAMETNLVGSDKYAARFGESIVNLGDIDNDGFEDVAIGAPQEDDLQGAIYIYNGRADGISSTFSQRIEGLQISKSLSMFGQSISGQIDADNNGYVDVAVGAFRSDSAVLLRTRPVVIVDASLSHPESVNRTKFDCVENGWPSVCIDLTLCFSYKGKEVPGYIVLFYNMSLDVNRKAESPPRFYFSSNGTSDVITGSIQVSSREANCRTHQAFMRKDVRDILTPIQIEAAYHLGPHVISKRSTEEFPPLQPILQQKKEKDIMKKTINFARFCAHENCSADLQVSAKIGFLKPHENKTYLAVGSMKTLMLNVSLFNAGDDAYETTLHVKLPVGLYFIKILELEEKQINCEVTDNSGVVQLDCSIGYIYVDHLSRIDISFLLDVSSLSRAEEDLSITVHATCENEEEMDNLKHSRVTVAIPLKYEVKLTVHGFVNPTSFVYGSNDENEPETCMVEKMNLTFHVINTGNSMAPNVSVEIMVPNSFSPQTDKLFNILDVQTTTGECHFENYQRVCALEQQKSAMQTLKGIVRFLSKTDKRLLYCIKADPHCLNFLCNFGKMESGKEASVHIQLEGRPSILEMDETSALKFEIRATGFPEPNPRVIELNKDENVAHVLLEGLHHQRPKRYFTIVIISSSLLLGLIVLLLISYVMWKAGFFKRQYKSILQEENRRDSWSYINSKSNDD
T1 sequence (P26010 whole entry): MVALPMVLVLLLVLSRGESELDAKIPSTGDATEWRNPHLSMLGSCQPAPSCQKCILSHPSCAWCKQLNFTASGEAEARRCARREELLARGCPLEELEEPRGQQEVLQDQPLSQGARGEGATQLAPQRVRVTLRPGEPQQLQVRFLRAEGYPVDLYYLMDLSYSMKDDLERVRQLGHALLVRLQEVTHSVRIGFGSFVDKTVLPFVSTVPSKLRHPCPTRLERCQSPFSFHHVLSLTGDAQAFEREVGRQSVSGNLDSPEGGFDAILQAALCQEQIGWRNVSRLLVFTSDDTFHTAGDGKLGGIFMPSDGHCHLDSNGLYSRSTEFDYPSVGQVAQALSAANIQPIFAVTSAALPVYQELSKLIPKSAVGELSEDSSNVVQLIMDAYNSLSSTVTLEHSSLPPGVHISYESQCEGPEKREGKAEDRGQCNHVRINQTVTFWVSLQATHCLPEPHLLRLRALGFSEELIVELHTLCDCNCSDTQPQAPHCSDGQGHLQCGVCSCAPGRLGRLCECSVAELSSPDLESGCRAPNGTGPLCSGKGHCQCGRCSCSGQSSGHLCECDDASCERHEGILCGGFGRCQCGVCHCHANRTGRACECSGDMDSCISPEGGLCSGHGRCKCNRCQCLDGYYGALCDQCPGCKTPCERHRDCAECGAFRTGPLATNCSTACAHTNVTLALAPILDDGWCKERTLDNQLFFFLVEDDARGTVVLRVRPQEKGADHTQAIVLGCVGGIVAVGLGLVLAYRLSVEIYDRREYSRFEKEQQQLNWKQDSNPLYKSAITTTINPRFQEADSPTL
In words: Ability to block the alpha4-beta7 integrin-MAdCAM-1 binding interaction using a protein ELISA format. Type of assay: protein-complex assay. The essentials:
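Plates coated overnight at 4 °C with anti-human α4 antibody 9F10 (2 µg/mL), blocked in Tris pH 7.5 buffer with 1 mM MnCl2, Tween-20 and 0.5% BSA, then loaded with α4β7 purified from transfected JY cells (2 µg/mL). Compounds (1 nM–200 µM final, triplicate) plus MAdCAM-1-Ig-HRP (1 µg/mL), 2 h room temperature. TMB read at 450 nm; IC50 at half-maximal absorbance.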

For the compound `CC(C)C[C@H]1NC(=O)[C@H]([C@@H](C)O)NC(=O)[C@@H](CCC(=O)O)NC(=O)[C@H](CO)NC(=O)[C@@H](CCCN=C(N)N)NC(=O)[C@H](N)CSSC[C@H](C(N)=O)NC1=O`, in assay [1], the Ratio was found to be 0.1. On to `CC[C@H](C)[C@H]1NC(=O)[C@H]([C@@H](C)O)NC(=O)[C@@H](CC(=O)O)NC(=O)[C@H](CO)NC(=O)[C@@H](CCCN=C(N)N)NC(=O)[C@H](N)CSSC[C@H](C(N)=O)NC1=O`, for which the Ratio in assay [1] worked out at 14. Still for that read-out and setting: to `CC(C)C[C@H]1NC(=O)[C@H]([C@@H](C)O)NC(=O)[C@@H](CC(=O)O)NC(=O)[C@H](CO)NC(=O)[C@@H](Cc2ccc(O)cc2)NC(=O)[C@H](N)CSSC[C@H](C(N)=O)NC1=O` belongs 0.07; to `CC(C)C[C@H]1NC(=O)[C@H]([C@@H](C)O)NC(=O)[C@@H](CC(=O)O)NC(=O)[C@H](CO)NC(=O)[C@@H](Cc2c[nH]c3ccccc23)NC(=O)[C@H](N)CSSC[C@H](C(N)=O)NC1=O`, 0.37. With `CSCC[C@@H]1NC(=O)[C@@H](CCCN=C(N)N)NC(=O)[C@H](N)CSSC[C@H](C(N)=O)NC(=O)[C@@H](CC(C)C)NC(=O)[C@H]([C@@H](C)O)NC(=O)[C@@H](CC(=O)O)NC1=O`, the Ratio in assay [1] was 1.5. Same read-out and setting: to `CC[C@H](C)[C@@H]1NC(=O)[C@@H](CCCN=C(N)N)NC(=O)[C@H](N)CSSC[C@H](C(N)=O)NC(=O)[C@@H](CC(C)C)NC(=O)[C@H]([C@@H](C)O)NC(=O)[C@@H](CC(=O)O)NC1=O` belongs 0.06. For the compound `CSCC[C@H](N)C(=O)N[C@@H](CC(=O)O)C(=O)N[C@H]1CSSC[C@@H](C(=O)NCC(=O)N[C@@H](CCC(=O)O)C(N)=O)NC(=O)[C@H](CC(C)C)NC(=O)[C@H]([C@@H](C)O)NC(=O)[C@H](CC(=O)O)NC(=O)[C@H](CO)NC(=O)[C@H](CCCNC(=N)N)NC1=O` (HELM PEPTIDE1{M.D.C.R.S.D.T.L.C.G.E.[am]}$PEPTIDE1,PEPTIDE1,3:R3-9:R3$$$V2.0), the IC50 (in general, the point on the concentration scale where inhibition reaches its midpoint) is 4200 nM on Integrin alpha-4/beta-1 and 190 nM on Integrin alpha-4/beta-7. The corresponding values for `CC(C)C[C@@H]1NC(=O)[C@H]([C@@H](C)O)NC(=O)[C@H](CC(=O)O)NC(=O)[C@H](CO)NC(=O)[C@H](CCCN=C(N)N)NC(=O)[C@@H](NC(=O)[C@@H](N)CC(=O)O)CSSC[C@@H](C(=O)NCC(=O)N[C@@H](CCC(=O)O)C(N)=O)NC1=O` (HELM PEPTIDE1{D.C.R.S.D.T.L.C.G.E.[am]}$PEPTIDE1,PEPTIDE1,2:R3-8:R3$$$V2.0) are 8300 nM and 260 nM. For `CSCC[C@H](N)C(=O)N[C@@H](CC(=O)O)C(=O)N[C@H]1CSSC[C@@H](C(=O)NCC(N)=O)NC(=O)[C@H](CC(C)C)NC(=O)[C@H]([C@@H](C)O)NC(=O)[C@H](CC(=O)O)NC(=O)[C@H](CO)NC(=O)[C@H](CCCN=C(N)N)NC1=O` (HELM PEPTIDE1{M.D.C.R.S.D.T.L.C.G.[am]}$PEPTIDE1,PEPTIDE1,3:R3-9:R3$$$V2.0) the same measures were 8800 nM and 340 nM. For the compound `CC(C)C[C@@H]1NC(=O)[C@H](CCCN=C(N)N)NC(=O)[C@@H](N)CSSC[C@@H](C(N)=O)NC(=O)[C@H](CC(C)C)NC(=O)[C@H]([C@@H](C)O)NC(=O)[C@H](CC(=O)O)NC1=O`, the half-maximal inhibitory concentration (IC50) at Integrin alpha-4/beta-1 came out at 800 nM; on Integrin alpha-4/beta-7 it was 1900 nM. The corresponding values for `CC[C@H](C)[C@@H]1NC(=O)[C@H](CCCN=C(N)N)NC(=O)[C@@H](N)CSSC[C@@H](C(N)=O)NC(=O)[C@H](CC(C)C)NC(=O)[C@H]([C@@H](C)O)NC(=O)[C@H](CC(=O)O)NC1=O` are 1200 nM and 20000 nM. The corresponding values for `CC(C)C[C@@H]1NC(=O)[C@H]([C@@H](C)O)NC(=O)[C@H](CC(=O)O)NC(=O)[C@H](CO)NC(=O)[C@H](CCCCN)NC(=O)[C@@H](N)CSSC[C@@H](C(N)=O)NC1=O` are 1500 nM and 250 nM. For `C[C@@H](O)[C@@H]1NC(=O)[C@H](CC(=O)O)NC(=O)[C@H](CO)NC(=O)[C@H](CCCN=C(N)N)NC(=O)[C@@H](N)CSSC[C@@H](C(N)=O)NC(=O)CNC1=O` the same measures were greater than 100000 nM and 11000 nM. For `CC(C)C[C@@H]1NC(=O)[C@H](C)NC(=O)[C@H](CC(=O)O)NC(=O)[C@H](CO)NC(=O)[C@H](CCCN=C(N)N)NC(=O)[C@@H](N)CSSC[C@@H](C(N)=O)NC1=O` (HELM PEPTIDE1{C.R.S.D.A.L.C.[am]}$PEPTIDE1,PEPTIDE1,1:R3-7:R3$$$V2.0), the IC50 on Integrin alpha-4/beta-1 stood at 60000 nM; at Integrin alpha-4/beta-7, 10000 nM.

`CC(C)C[C@@H]1NC(=O)[C@H]([C@@H](C)O)NC(=O)[C@H](CC(=O)O)NC(=O)[C@H](CO)NC(=O)[C@H](CCCNC(=N)N)NC(=O)[C@@H](N)CSSC[C@@H](C(=O)O)NC1=O`: the IC50 on Integrin alpha-4/beta-1 came out at 400 nM; at Integrin alpha-4/beta-7 it was 130 nM.

Take `CSCC[C@@H]1NC(=O)[C@H](CCCN=C(N)N)NC(=O)[C@@H](N)CSSC[C@@H](C(N)=O)NC(=O)[C@H](CC(C)C)NC(=O)[C@H]([C@@H](C)O)NC(=O)[C@H](CC(=O)O)NC1=O`: the 50% inhibitory concentration (IC50) at Integrin alpha-4/beta-1 was 3200 nM; on Integrin alpha-4/beta-7 it was 2200 nM. For `CC(C)C[C@@H]1NC(=O)[C@H](C(C)C)NC(=O)[C@H](CC(=O)O)NC(=O)[C@H](CO)NC(=O)[C@H](CCCN=C(N)N)NC(=O)[C@@H](N)CSSC[C@@H](C(N)=O)NC1=O` the same measures were 13000 nM and 840 nM.

For `CC[C@H](C)[C@@H]1NC(=O)[C@H]([C@@H](C)O)NC(=O)[C@H](CC(=O)O)NC(=O)[C@H](CO)NC(=O)[C@H](CCCNC(=N)N)NC(=O)[C@@H](N)CSSC[C@@H](C(N)=O)NC1=O`, the IC50 at Integrin alpha-4/beta-1 worked out at 25000 nM; at Integrin alpha-4/beta-7, 1800 nM. For `CSCC[C@H](NC(=O)[C@H](CC(C)C)NC(=O)[C@H](Cc1c[nH]c2ccccc12)NC(=O)[C@H](CCCN=C(N)N)NC(=O)[C@H](CCC(=O)O)NC(=O)[C@H](Cc1c[nH]c2ccccc12)NC(C)=O)C(=O)N[C@@H](CC(=O)O)C(=O)N[C@H]1CSSC[C@@H](C(=O)NCC(=O)N[C@@H](CCC(=O)O)C(=O)N[C@@H](CO)C(=O)N[C@@H](Cc2c[nH]cn2)C(=O)N[C@@H](CCC(N)=O)C(=O)N[C@@H](CCC(=O)O)C(N)=O)NC(=O)[C@H](CC(C)C)NC(=O)[C@H]([C@@H](C)O)NC(=O)[C@H](CC(=O)O)NC(=O)[C@H](CO)NC(=O)[C@H](CCCN=C(N)N)NC1=O` (HELM PEPTIDE1{[ac].W.E.R.W.L.M.D.C.R.S.D.T.L.C.G.E.S.H.Q.E.[am]}$PEPTIDE1,PEPTIDE1,9:R3-15:R3$$$V2.0) the same measures were 12100 nM and 1300 nM.

For the compound `CC(C)C[C@@H]1NC(=O)[C@H]([C@@H](C)O)NC(=O)[C@H](CC(=O)O)NC(=O)[C@H](CO)NC(=O)[C@H](CCCNC(=N)N)NC(=O)[C@@H](NC(=O)[C@@H](N)CC(=O)O)CSSC[C@@H](C(N)=O)NC1=O` (HELM PEPTIDE1{D.C.R.S.D.T.L.C.[am]}$PEPTIDE1,PEPTIDE1,2:R3-8:R3$$$V2.0), the half-inhibitory concentration (IC50) was found to be 8600 nM on Integrin alpha-4/beta-1 and 520 nM on Integrin alpha-4/beta-7.
